Experimental data from different studies.
CSNK1D: Casein kinase I isoform delta (CSNK1D, Homo sapiens, UniProt P48730)
PLCD1: 1-phosphatidylinositol 4,5-bisphosphate phosphodiesterase delta-1 (PLCD1, Homo sapiens, UniProt P51178)
FLT3 ITD: Receptor-type tyrosine-protein kinase FLT3 (FLT3, Homo sapiens, UniProt P36888, ITD)
FLT3 D835Y: Receptor-type tyrosine-protein kinase FLT3 (FLT3, Homo sapiens, UniProt P36888, D835Y)
HTR2B: 5-hydroxytryptamine receptor 2B (HTR2B, Homo sapiens, UniProt P41595)

| Compound | target | effect on | action | method | notes | measurement | result |
| --- | --- | --- | --- | --- | --- | --- | --- |
| CN(C)C(=O)c1cc2cnc(Nc3ccc(C(=O)NCCCCCCOc4cccc5c4C(=O)N(C4CCC(=O)NC4=O)C5=O)cc3)nc2n1C1CCCC1 (centres unmarked) | Aurora kinase C (AURKC, Homo sapiens, UniProt Q9UQB9) | binding | – | competition with immobilised ligand | – | Kd | < 0.2 µM |
| N#Cc1ccc(O)cc1F | CSNK1D | binding | – | SPR | – | Kd | 20 to 50 µM |
| CCOc1ccc(C(=O)CC(SCc2ccc(F)cc2)C(=O)O)cc1 (centres unmarked) | PLCD1 | ligand displacement | – | FP | – | Ki | > 1000 µM |
| N#Cc1ccccc1C#CCO | CSNK1D | binding | – | SPR | – | Kd | > 50 µM |
| Cc1n[nH]c2ccc3nc(-c4ccc(C(=O)NCCN(C)C)cc4)c4c(c3c12)CCCCC4 | Receptor-type tyrosine-protein kinase FLT3 (FLT3, Homo sapiens, UniProt P36888) | enzyme activity | inhibitor | – | – | IC50 | 0.099 µM |
| c1ccc(-c2oc3ncnc(NCCCN4CCOCC4)c3c2-c2ccccc2)cc1 | CSNK1D | binding | – | SPR | – | Kd | > 50 µM |
| CCOc1ccc(C(=O)CC(SCc2ccc(Cl)cc2)C(=O)O)cc1OCC (centres unmarked) | PLCD1 | ligand displacement | – | FP | – | Ki | > 1000 µM |
| COCCNC(=O)c1ccc(-c2nc3ccc4[nH]ncc4c3c3c2CCCC3)cc1 | FLT3 ITD | enzyme activity | inhibitor | – | – | IC50 | 0.664 µM |
| COc1ccc(C(=O)CC(SCc2ccc(Cl)cc2)C(=O)O)cc1 (centres unmarked) | PLCD1 | ligand displacement | – | FP | – | Ki | > 1000 µM |
| O=C(NCC1CC1)c1ccc(-c2nc3ccc4[nH]ncc4c3c3c2CCCC3)cc1 | FLT3 ITD | enzyme activity | inhibitor | – | – | IC50 | > 1 µM |
| CCOc1ccc(C(=O)CC(SCc2ccc(Cl)cc2)C(=O)O)cc1 (centres unmarked) | PLCD1 | ligand displacement | – | FP | – | Ki | 780 µM |
| Cc1n[nH]c2ccc3nc(-c4ccc(C(=O)NCCN(C)C)cc4F)c4c(c3c12)CCCC4 | FLT3 D835Y | enzyme activity | inhibitor | – | – | IC50 | 0.005 µM |
| COc1cc2c3c(c1OC)-c1c(OC)ccc(O)c1CC3N(C)CC2 (centres unmarked) | HTR2B | ligand displacement | – | radioligand | – | Ki | 1.42 µM |
| CN(C)CCNC(=O)c1ccc(-c2nc3ccc4[nH]ncc4c3c3c2CCCCC3)c(F)c1 | FLT3 D835Y | enzyme activity | inhibitor | – | – | IC50 | 0.007 µM |
| Brc1cnc2nccnc2c1 | CSNK1D | binding | – | SPR | – | Kd | > 50 µM |
| Cc1n[nH]c2ccc3nc(-c4ccc(C(=O)NCCN(C)C)cn4)c4c(c3c12)CCCCC4 | FLT3 ITD | enzyme activity | inhibitor | – | – | IC50 | 0.419 µM |
| CCOc1ccc(C(=O)CC(SCc2cccc(Br)c2)C(=O)O)cc1 (centres unmarked) | PLCD1 | ligand displacement | – | FP | – | Ki | 630 µM |
| Brc1ccc2nccnc2c1 | CSNK1D | binding | – | SPR | – | Kd | > 50 µM |
| O=C(NCCN1CCCCC1)c1ccc(-c2nc3ccc4[nH]ncc4c3c3c2CCCC3)cc1 | FLT3 ITD | enzyme activity | inhibitor | – | – | IC50 | 0.741 µM |
| Oc1ccc(C2CNCCN2)cc1 (centres unmarked) | CSNK1D | binding | – | SPR | – | Kd | > 50 µM |
| C#CCOc1cccc(C(=O)CC(SCc2cccc(Br)c2)C(=O)O)c1 (centres unmarked) | PLCD1 | ligand displacement | – | FP | – | Ki | 710 µM |
| c1cc(CN2CCCNCCNCCCNCC2)ccc1CN1CCCNCCNCCCNCC1 | CSNK1D | binding | – | SPR | – | Kd | > 50 µM |
| CCOc1ccc(C(=O)CC(SCc2ccc(Cl)cc2)C(=O)OC)cc1 (centres unmarked) | PLCD1 | ligand displacement | – | FP | – | Ki | > 1000 µM |
| CN(C)CCNC(=O)c1ccc(-c2nc3ccc4[nH]ncc4c3c3c2CCCC3)cc1 | FLT3 ITD | enzyme activity | inhibitor | – | – | IC50 | 0.086 µM |
| CCOC(=O)c1cc(-c2ccc(OCC)cc2)oc1-c1ccc(Cl)cc1 | PLCD1 | ligand displacement | – | FP | – | Ki | > 100 µM |
| COc1cc2c3c(c1OC)-c1c(OC)ccc(Br)c1CC3N(C)CC2 (centres unmarked) | 5-hydroxytryptamine receptor 2C (HTR2C, Homo sapiens, UniProt P28335) | cell-free assay | – | radioligand | – | Ki | 2.2 µM |
| CCCNC(=O)c1ccc2c3c1C(CC(F)(F)F)CN3CCNC2 (racemic) | HTR2B | ligand displacement | – | radioligand | cell membranes | Ki | 2.25 µM |
| COCc1n[nH]c(N)c1-c1ccc(Cl)cc1 | CSNK1D | binding | – | SPR | – | Kd | > 50 µM |
| COc1cc2c3c(c1OC)-c1c(OC)ccc(N4CCOCC4)c1CC3N(C)CC2 (centres unmarked) | HTR2B | ligand displacement | – | radioligand | – | Ki | 0.773 µM |
